In the series the test system is MS2 coat protein. Nature of the series: apparent Kd, MS2 coat protein; higher = weaker binding; RNA-MaP array. A digest of the protocol: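 Designed RNAs were produced on an Illumina sequencing chip by transcription of sequenced DNA templates. Binding to fluorescently labeled MS2 coat protein (1.5 nM to 3 μM) was measured at room temperature with or without input ligand. The apparent Kd is the median of per-cluster binding-curve fits. Designs were excluded when measured on fewer than 10 clusters.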

The mark [1] stands for this setting: designed as: OFF switch for flavin mononucleotide, no ligand.
Setting [2] is: ligand present: flavin mononucleotide, designed as: OFF switch for flavin mononucleotide.
Where [3] appears, read: designed as: ON switch for flavin mononucleotide, no ligand.
Where [4] appears, read: ligand present: flavin mononucleotide, designed as: ON switch for flavin mononucleotide.
Setting [5] is: designed as: OFF switch for tryptophan, no ligand.
[6] abbreviates: ligand present: tryptophan, designed as: OFF switch for tryptophan.
Setting [7] is: designed as: OFF switch for theophylline, no ligand.
Where [8] appears, read: ligand present: theophylline, designed as: OFF switch for theophylline.
Where [9] appears, read: designed as: ON switch for tryptophan, no ligand.
Where [10] appears, read: ligand present: tryptophan, designed as: ON switch for tryptophan.

The apparent Kd is the concentration giving half-maximal binding under the conditions of the assay. On to “UCGCAUUCAGGAUAUACUUAAAGGUGAACUGAUCAUAGCAAACAUGAGGAUCACCCAUGUAGAAGGGAAAUAUC”, for which the “apparent Kd” value under setting [1] was determined as 99.2 nM and the “apparent Kd” value under setting [2] was determined as 72.7 nM.
The matching figures for “GCAGGAAAGCAGAAGGACACCACAUGAGGAUCACCCAUGUCGGCGCUGACUUUGAUCUUGAGGAUGUAGGAUAUGCGUUUCGGA”: 8.76 nM and 17.4 nM.
As for “CGGUAGUUUUAGAAGGAGCAACCAAGUUUACAUGAGGAUCACCCAUGUGUGAGGAUAUGUUAAGGCUAGGAUAUAAUAGAACCU”, the “apparent Kd” value runs as follows: under setting [1], 25.4 nM; under setting [2], 23.4 nM.
With “GGAUUCAGAGGAUAUACAUGAGGAUCACCCAUGUCAUUCAGCCAAGAUAUGUGUUUCAGUAGAAGGCUGAUCGG”, the “apparent Kd” value is, setting by setting: under setting [1], 22.3 nM; under setting [2], 18 nM.
With “UAAGAGUCGGCAGGAUAUGUCCCUUGAGCGCAGACAGAAGGGCCACUAUCUUUCACAUGAGGAUCACCCAUGUCCUCCCUGGAG”, the “apparent Kd” value came to 49 nM under setting [1] and 61.6 nM under setting [2].
The matching figures for “UCAUGCUGAGGAUAUACAUGAGGAUCACCCAUGUACAGAAUAAGGGAGUGCCAUCAAAGUAGAAGGCAGGACGU”: 14.4 nM and 14.6 nM.
The matching figures for “AAAAUUGAAGGAUAUACAUGAGGAUCACCCAUGUGCAACAUAUUUGAAUGGCCUCACGGUAGAAGGUCAAAACG”: 6.83 nM and 7.52 nM.
Consider “UCUUCAAUAGUAAGGAUAUCCAUAACAACAUUCAAGGAGAAGGUACAUGAGGAUCACCCAUGUGGAGUCAAUAA”, for which the “apparent Kd” value is, setting by setting: under setting [1], 13.1 nM; under setting [2], 19.8 nM.
The matching figures for “CCUGUGAUCCACAUGAGGAUCACCCAUGUAUAAGUGAUUGACAGAAGGAGAGCAUGCUUGUGAUUCUAGGAUAUGUUUCUCAUA”: 25.2 nM and 25.9 nM.
For “GUCUCUAGGACAGGAUAUCUCCUCAGGGAUGCGAGAGAAGGGUCUAUUGACAUGAGGAUCACCCAUGUGGAUCAUGUCUAUGAU”, the “apparent Kd” value runs as follows: under setting [1], 378 nM; under setting [2], 352 nM.
Take “UCCCGAAAGAAGAAGGGUACACCGAGCUGGUAACACAGCAAAACAUGAGGAUCACCCAUGUCUGAACAGGAUAUUCCGCGAGUA”: the “apparent Kd” value runs as follows: under setting [3], 31.9 nM; under setting [4], 25.5 nM.
“AUCUGGAGAGGAUAUUGAUCGGAACACAUGAGGAUCACCCAUGUGAGCCCUCGUGUCCCUCAAGAAGGCUCGGGCG”: the “apparent Kd” value under setting [1] was determined as 5.73 nM and the “apparent Kd” value under setting [2] amounted to 7.71 nM.
The matching figures for “AGGACAUGAGGAUCACCCAUGUGAUGACAUUUCCUAGAACCGAAGGAUAUGCAAACGGAACCCGCGCAGAAGGUCGCUAACCUU”: 57.5 nM and 42.5 nM.
The matching figures for “ACAAACUCAGGAUAUAACGGUGGACACAUGAGGAUCACCCAUGUAAUCCGUGUGACUUAUUUAGAAGGGAGGCGAU”: 8.35 nM and 8.34 nM.
As to “CCAUUGCAUGGAGGAUAUGAGCAGUAAGUACUCUCAGAAGGCCACGGAGUAAACAAACCAUCUUACAUGAGGAUCACCCAUGUA”, the “apparent Kd” value reads like this: under setting [3], 13 nM; under setting [4], 7.69 nM.
Take “ACUGCUUUAGCGGCCGCCACUACAUGGACACUUACACUUUCUUGUUACAUGAGGAUCACCCAUGUUAGGACCGGGCUUGUACGGA”: the “apparent Kd” value under setting [5] came out at 62.1 nM and the “apparent Kd” value under setting [6] worked out at 78.2 nM.
Take “GAUGAGCGCACGGGAAUAAACAUGAGGAUCACCCAUGUCGUUAGAAGGGUAUUCGCCGGGACCAUACAGGAUAUAACGCGUCAC”: the “apparent Kd” value is, setting by setting: under setting [3], 25.7 nM; under setting [4], 21 nM.
Take “CUACAUGGGCUCGAUACCAGUCAGCUCUCGCGUCUCUCAGACAUGAGGAUCACCCAUGUUGACCCUUGGCAGCGACGAUGUAGGC”: the “apparent Kd” value came to 79.8 nM under setting [7] and 500 nM under setting [8].
“AGAUCCCUGGUGAGGAUAUGUGAGACAUUCCCAGGACAGAAGGCACAUGAGGAUCACCCAUGUGUUGGGUAAUU”: the “apparent Kd” value under setting [1] was 6.32 nM and the “apparent Kd” value under setting [2] amounted to 6.65 nM.
As to “CUCUUAGGACAGGAUAUGGAACGCAUGUGUGCUCCAGAAGGGUCUACAUGAGGAUCACCCAUGUUCGGGACGGU”, the “apparent Kd” value stood at 530 nM under setting [1] and 469 nM under setting [2].
Turning to “GCCCUGCGCCCGGGACCGGCAAGAUCCAUGCGAGGACCGGUACGGCCGCCACUCGCAGACGUACAUGAGGAUCACCCAUGUCCUC”, the “apparent Kd” value runs as follows: under setting [5], 565 nM; under setting [6], 663 nM.
On to “GCAGACAUGAGGAUCACCCAUGUACUUGGGCGAGGACCGGUACGGCCGCCACUCGUAGACUUGACGAGGAAAUGUUCUCGCAGGG”, for which the “apparent Kd” value under setting [9] turned out to be 22.4 nM and the “apparent Kd” value under setting [10] was 19.1 nM.
For the sequence “GUCUCUCGCUUAGGAUAUCAGCACGAUUAUCCCUGAGAAGGAAGUGACAGACAUGAGGAUCACCCAUGUAUCCAAGGUUCGAAG”, the “apparent Kd” value was found to be 15.6 nM under setting [1] and 15 nM under setting [2].
On to “CAUAUCAAUUCAGGAUAUUCUGUUUAAUACAUGAGGAUCACCCAUGUCCUCCAAAGAUUAGCAAGGAAGAAGGGAAGUAAACAG”, for which the “apparent Kd” value by setting is: under setting [1], 82.2 nM; under setting [2], 69 nM.
With “AUUGACUCAGAGAAGGGACUCAACAUGAGGAUCACCCAUGUUCUUUCGAAUAAAGGCUCUUAGGGUCAGGAUAUCUGUACGUAA”, the “apparent Kd” value runs as follows: under setting [3], 9.6 nM; under setting [4], 9.99 nM.
For the sequence “CGCUUGUUCAUAGGAUAUGCUAGGUAACUCAUGGUGAGUUGGGGAACAUGAGGAUCACCCAUGUGGCAGAAGGAUGGCGUUAAU”, the “apparent Kd” value under setting [1] came out at 65 nM and the “apparent Kd” value under setting [2] amounted to 55.3 nM.
The matching figures for “ACAGAAAAUAGAGGAUAUACAAGAACAUGAGGAUCACCCAUGUAAUAACAAUAUGAUCGGUUCAAGAAGAAGGCUAAACAAAAU”: 14.2 nM and 12.8 nM.
As for “GAUAUACAUGAGGAUCACCCAUGUCCAAAUUAAGUUUUAGUAUAGGAUAUUGACCGCUAGGAUGUCAAGAAGGAUACCCGAGGU”, the “apparent Kd” value reads like this: under setting [3], 14.8 nM; under setting [4], 7.52 nM.
In the case of “UAGUCAUCGGCAGGAUAUUCGCUAGUAGACUAUGAAGAAGGGCCACGUACCUCACAAACAUGAGGAUCACCCAUGUAUCUGGAC”, the “apparent Kd” value runs as follows: under setting [1], 39.2 nM; under setting [2], 29 nM.
The matching figures for “GGGAUCGGAGGAUAUCGGUGGUUUAACAUGAGGAUCACCCAUGUGAAUAAACAAGUGGAGCGAGAAGGCCGGCGCU”: 14.7 nM and 9.97 nM.
As to “CGUUACAUAGAGAAGGUUCAUAAGAUCAAAUAACAUGAGGAUCACCCAUGUAUGUAAGCAUGAGGAAAGGAUAUCUACCGCCAG”, the “apparent Kd” value reads like this: under setting [3], 144 nM; under setting [4], 70.1 nM.
The matching figures for “GCAUAAGAUCAGAAGGGUAAUUUGUAACAACAUACAGGAUAUGAGGAAACAUGAGGAUCACCCAUGUGAAGCGAAAACAGAAAU”: 15.5 nM and 11.4 nM.
For “AGAACCCAAGAGGAUACCAGAACGACAAUCAAAUCUUUUUACAUGAGGAUCACCCAUGUUUUCCCUUGGCAGCCUCAUGCACGAC”, the “apparent Kd” value under setting [7] came to 72.1 nM and the “apparent Kd” value under setting [8] was determined as 60.8 nM.
Regarding “GAUCCGCUCGAGAAGGUCGUCGGGCACCGAGUCGAAGGAUAUCGAGAAUGAAGACAUGAGGAUCACCCAUGUGAGGAGCGAUCC”, the “apparent Kd” value by setting is: under setting [1], 136 nM; under setting [2], 126 nM.
“AGUCGUACCAAGAAGGUACCCGGCUAAUGGUGGUAAGGAUAUUGUACGAACCCUAACAUGAGGAUCACCCAUGUCCACAGUGGG”: the “apparent Kd” value is, setting by setting: under setting [1], 53.5 nM; under setting [2], 33 nM.
In the case of “AGCAGAGCCUAGAAGGCAGUGCAGACCGCGCACUGAGGAUAUAGACUUUAAGAUUGUACAUGAGGAUCACCCAUGUUGAGUGGG”, the “apparent Kd” value was found to be 563 nM under setting [1] and 450 nM under setting [2].
“GUUUACAUGAGGAUCACCCAUGUCGCCGGCCGAGGACCGGUACGGCCGCCACUCGUCCUAAUGGCACUUGACUUCCCUAUUAAGU”: the “apparent Kd” value was 20.3 nM under setting [9] and 24.3 nM under setting [10].
Take “CGCAGACUGUUAGGAUAUGAUACUAACAUGAGGAUCACCCAUGUUUACUCAGUGGAUAAGCAGAGUCAGAAGGAACAUUACGCA”: the “apparent Kd” value amounted to 12.2 nM under setting [3] and 9.29 nM under setting [4].
With “GUGGGCGCUGAGAAGGACCGGAGACGCCGAUUGGUAGGAUAUCAGAAAGGUGCCGGUGAUUACAUGAGGAUCACCCAUGUAUGG”, the “apparent Kd” value is, setting by setting: under setting [1], 22.8 nM; under setting [2], 20.2 nM.
Take “AAAAGGUCCGCUACAUGAGGAUCACCCAUGUAAAGGGUAAAUCAGGAUAUGGACGGGAGUCUUAACCAGAAGGGAUUACAGGUC”: the “apparent Kd” value under setting [3] was 31.6 nM and the “apparent Kd” value under setting [4] came to 25.1 nM.
In the case of “UUACAACUAAUGGAUACCAGCCGCGUGCUAGUGGUAGCAUACAUGAGGAUCACCCAUGUCGGCCCUUGGCAGCCACGCCCAUGCU”, the “apparent Kd” value under setting [7] was found to be 14.5 nM and the “apparent Kd” value under setting [8] came out at 21.5 nM.
For the sequence “AUGCCACCAUACCGCAGUAAUACAUGAGGAUCACCCAUGUAGGAGGAUAUACUUUUGGUAAUGAUGUAGAAGGCCUAGUGGUAC”, the “apparent Kd” value under setting [3] is 5.91 nM and the “apparent Kd” value under setting [4] worked out at 6.09 nM.
Take “CAAUACGAUGUCAGGAUAUUAUUUCAAGUAGACGGUAAGAAGGGACAUGAGGAUCACCCAUGUACGGAAUACGC”: the “apparent Kd” value by setting is: under setting [1], 6.35 nM; under setting [2], 6.32 nM.
The matching figures for “UACAAGCAAGGAUAUACAUGAGGAUCACCCAUGUGGAGAGCCAGCAAAUUCCGGAAAUGUAGAAGGUGCCACAA”: 34.4 nM and 32.8 nM.
In the case of “AUGCACGGGCUAAUCUGCGAUUGGCACGAUACCAGAGAUCAAGACCUCCCUUGGCAGCGUGUCACAUGAGGAUCACCCAUGUGGA”, the “apparent Kd” value was found to be 131 nM under setting [7] and 94.8 nM under setting [8].
For “CACGUACAUGAGGAUCACCCAUGUAUGUCCGAAACGCGAGUACAGGAUAUGAUAUGGAGAAGUCUUCAGAAGGGUACAAAUCGC”, the “apparent Kd” value worked out at 58.4 nM under setting [3] and 21.6 nM under setting [4].
The matching figures for “GCGUGACAUGAGGAUCACCCAUGUAGACUUGUGGAAGGAUAUACGAGAGUUCGAGUUAAGGUAGAAGGUCCCGAUG”: 41.3 nM and 16.3 nM.

The record behind these values is the EternaBench riboswitch data.
